Experimental data from ChEMBL document CHEMBL1795290, “Simplification of the tetracyclic SIRT1-selective inhibitor MC2141: coumarin- and pyrimidine-based SIRT1/2 inhibitors with different selectivity profile” (Bioorg Med Chem, 2011).
Active and inactive are the calls of the source. The rule behind the calls is not given here.

Experiments:
U-937 [1] = assay: Cell cycle arrest in human U937 cells assessed as accumulation at G2/M phase at 50 uM incubated for 30 hrs by flow cytometry; type: functional, cell-based
In short: (§1)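 U937 leukaemia cells were exposed to compound at 50 µM for 30 h. Then 2.5 × 10^5 cells were resuspended in hypotonic buffer (0.1% Triton X-100, 0.1% sodium citrate, 50 µg/mL propidium iodide, RNase A) and kept 30 min in the dark. DNA content was read by flow cytometry and cell-cycle phases were modelled. Run in triplicate.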

U-937 [2] = assay: Toxicity in human U937 cells at 50 uM incubated for 30 hrs; type: cell-based; conditions: u-937, 30 h
U-937 [3] = assay: Induction of granulocytic differentiation in human U937 cells assessed as change in CD11c expression at 50 uM […] by FACS assay; type: functional
[4] = target: T1, NAD-dependent protein deacetylase sirtuin-2 (Homo sapiens) (UniProt Q8IXJ6); assay: Inhibition of human recombinant SIRT2 expressed in Escherichia coli at 50 uM incubated at 37 degC for 2 hrs by Fluor de Lys fluorescence assay
T1 sequence (whole entry): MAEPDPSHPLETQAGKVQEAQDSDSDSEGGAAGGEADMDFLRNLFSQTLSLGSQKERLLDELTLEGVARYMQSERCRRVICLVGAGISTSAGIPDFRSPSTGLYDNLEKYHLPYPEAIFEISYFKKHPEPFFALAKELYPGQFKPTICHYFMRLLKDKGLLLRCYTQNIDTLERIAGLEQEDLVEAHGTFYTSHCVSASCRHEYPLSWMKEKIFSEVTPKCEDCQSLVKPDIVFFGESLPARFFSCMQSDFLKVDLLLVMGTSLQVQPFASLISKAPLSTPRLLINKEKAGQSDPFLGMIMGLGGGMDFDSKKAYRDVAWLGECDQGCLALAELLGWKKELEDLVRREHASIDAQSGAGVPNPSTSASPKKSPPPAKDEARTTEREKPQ
In short: (§2)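 Human recombinant enzymes expressed in E. coli: SIRT1 at 2 U, SIRT2 at 7 U. Two-stage assay with a deacetylation step at 37 °C for 2 h, using Fluor de Lys-SIRT1/2 substrate with NAD+ and compound (50 µM single point or a concentration series). IC50 obtained by curve fitting.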

[5] = target: T2, NAD-dependent protein deacetylase sirtuin-1 (Homo sapiens) (UniProt Q96EB6); assay: Inhibition of human recombinant SIRT1 expressed in Escherichia coli at 50 uM incubated at 37 degC for 2 hrs by Fluor de Lys fluorescence assay; in short: as §2
T2 sequence (whole entry): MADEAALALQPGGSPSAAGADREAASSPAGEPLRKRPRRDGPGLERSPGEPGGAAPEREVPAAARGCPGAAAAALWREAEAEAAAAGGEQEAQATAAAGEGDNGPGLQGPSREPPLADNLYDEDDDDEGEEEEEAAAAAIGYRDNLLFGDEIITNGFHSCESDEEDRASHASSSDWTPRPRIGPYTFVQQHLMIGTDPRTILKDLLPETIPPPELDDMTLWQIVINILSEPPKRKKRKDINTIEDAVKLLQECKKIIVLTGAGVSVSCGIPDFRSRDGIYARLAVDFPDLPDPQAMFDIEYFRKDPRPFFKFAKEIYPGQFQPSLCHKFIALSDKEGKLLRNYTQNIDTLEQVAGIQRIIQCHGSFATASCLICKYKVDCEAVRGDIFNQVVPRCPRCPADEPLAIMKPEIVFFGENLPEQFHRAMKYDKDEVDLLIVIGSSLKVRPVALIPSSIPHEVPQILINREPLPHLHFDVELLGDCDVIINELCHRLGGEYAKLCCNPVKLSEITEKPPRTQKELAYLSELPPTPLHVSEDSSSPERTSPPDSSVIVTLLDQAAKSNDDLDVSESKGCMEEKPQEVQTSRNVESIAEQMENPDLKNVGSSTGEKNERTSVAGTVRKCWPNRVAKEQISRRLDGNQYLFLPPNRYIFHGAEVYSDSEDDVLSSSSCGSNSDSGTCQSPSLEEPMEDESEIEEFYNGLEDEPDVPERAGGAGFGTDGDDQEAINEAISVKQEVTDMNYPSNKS

U-937 [6] = assay: Cell cycle arrest in human U937 cells assessed as accumulation at G1 phase at 50 uM incubated for 30 hrs by flow cytometry; type: functional, cell-based; in short: as §1
U-937 [7] = assay: Induction of apoptosis in human U937 cells assessed as caspase 3/7 activation at 50 uM incubated for 30 hrs by FACS assay based B-Bridge method; type: functional
In short: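 U937 cells were treated at 50 µM for 30 h. Apoptosis was scored as caspase 3–7 activation using a caspase 3–7 detection kit, with FACS read-out.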

[8] = target: T3, NAD-dependent protein deacetylase sirtuin-2 (Homo sapiens, UniProt Q8IXJ6); assay: Inhibition of human recombinant SIRT2 expressed in Escherichia coli incubated at 37 degC for 2 hrs by Fluor de Lys fluorescence assay; in short: as §2
T3 sequence (Q8IXJ6 whole entry): T1 sequence (whole entry)

[9] = target: T4, NAD-dependent protein deacetylase sirtuin-1 (Homo sapiens, UniProt Q96EB6); assay: Inhibition of human recombinant SIRT1 expressed in Escherichia coli incubated at 37 degC for 2 hrs by Fluor de Lys fluorescence assay; in short: as §2
T4 sequence (Q96EB6 whole entry): T2 sequence (whole entry)

U-937 [10] = assay: Cell cycle arrest in human U937 cells assessed as accumulation at G1/S phase at 50 uM incubated for 30 hrs by flow cytometry; type: functional, cell-based; in short: as §1

Row | Compound | Activity (U-937 [1]) | Activity (U-937 [2]) | Activity (U-937 [3]) | inhibition [4] [%] | inhibition [5] [%] | Activity (U-937 [6]) | Activity (U-937 [7]) | IC50 [8] [µM] | IC50 [9] [µM] | Activity (U-937 [10])
1 | O=C1Oc2ccc3ccccc3c2CC1C(=O)c1ccc(Cl)cc1 (centres undefined) | Active | Non-toxic | >30% | 89.5 | 17.1 | – | – | – | – | –
2 | O=c1[nH]c(=S)[nH]c(-c2ccc3ccccc3c2)c1Cc1c(O)ccc2ccccc12 | – | Non-toxic | inactive | 47.9 | 83 | Active | Active | 49.9 | 12.4 | –
3 | O=c1[nH]c(=S)[nH]c(CCc2ccccc2)c1Cc1c(O)ccc2ccccc12 | – | Non-toxic | inactive | 49.8 | 83 | – | Active | 50.8 | 17.5 | –
4 | O=c1nc2oc3ccc4ccccc4c3cc-2c(=O)n1-c1ccccc1 | Active | – | inactive | – | – | – | – | – | – | –
5 | O=C1Oc2ccc3ccccc3c2CC1C(=O)c1ccccc1 (centres undefined) | – | Non-toxic | – | 20.2 | 32.1 | – | Active | 179 | 112 | Active
